Rows were chosen to be rich in hits. Some 1.9% of all compounds tested hit in one or more screens of this group.
Jurkat NFkB inh: lowers PMA/ionomycin-induced NF-kB signal in Jurkat cells. PMA/ionomycin-induced NF-kB luciferase reporter, luminescence. inhibition, % at 4 µM. actives 0.53% (n = 330,000); in the data active means inhibition above about 50%
Lipid droplet: modulators of hepatic lipid droplet formation; actives 0.4% (n = 240,000); AID 1656; AML12 mouse hepatocytes, oleate lipid droplets, BODIPY imaging; inhibition, % at 6.5 µM;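 active means lipid droplet intensity inhibited by at least 50%, with more than 500 cells counted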
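Assay system: AML12 mouse liver cells | Compound dosing: One dose, 6.5 µM compound | Read-out basis: Droplet intensity reduction, % inhibition | Measured by: Fluorescence imaging, 20x objective, two fields per well | Schedule: Overnight treatment with compound plus oleate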
APP 5UTR inh: APP translation inhibition; inhibition, % at 2 µM; AID 1285; SH-SY5Y APP 5'UTR-luciferase reporter, luminescence; actives 0.82% (n = 190,000);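 active means inhibition above a set limit, derived from the sample mean plus 3 SD, cut at about 45% in these data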
H9c2 TAG inh: triacylglycerol accumulation inhibition | H9c2 cells, Nile Red lipid (TAG) fluorescence; cells loaded with 200 µM oleic acid | inhibition, % at 12.5 µM | actives 0.66% (n = 230,000) | AID 651582;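 active means pattern-corrected inhibition of lipid staining of at least 50% with the nuclear-stain viability signal not falling by more than 50%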;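 further: 0% = DMSO wells and 100% = triacsin C control wells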
aSyn UTR inh: 5' untranslated region of α-synuclein, MLPCN primary screen. alpha-synuclein 5'UTR reporter, inhibitor activity. inhibition, % (tested at 7.5 µM). actives 0.82% (n = 300,000); in the data active means inhibition above about 60%;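 further: H4 neuroglioblastoma cells stably carrying SNCA 5'UTR luciferase fusion; 0% = DMSO wells and 100% = positive control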
697 NFkB inh: lowers PMA/ionomycin-induced NF-kB signal in 697 B cells; AID 435022; 697 B-cell NF-kB luciferase reporter, 16 h; inhibition, % at 4 µM; actives 0.33% (n = 330,000); in the data active means inhibition above about 35%
TAG conf: confirmation of triacylglycerol accumulation inhibitors | AID 651629 | inhibition, % at 12.5 µM | shares compounds with H9c2 TAG inh | actives 71% (n = 990) | H9c2 lipid accumulation, Nile Red fluorescence; cells loaded with 200 µM oleic acid;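 active means mean inhibition across replicates of 40% or more; inactive means mean inhibition below 40%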;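 further: plate controls were DMSO only wells for no effect and Triacsin C treated wells for full effect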
* marks the source's active call; other numbers are inactive results; · = no result shown.

SMILES | Jurkat NFkB inh | Lipid droplet | APP 5UTR inh | H9c2 TAG inh | aSyn UTR inh | 697 NFkB inh | TAG conf
CCOC(=O)c1cnn(-c2nc(-c3ccccc3)nc3c2COC(C)(C)C3)c1N | -10 | · | -12 | 54* | 8 | 16 | 20
CCOC(=O)c1[nH]c(C)c(C(=O)OC(C)C(=O)Nc2ncc(Cl)cc2Cl)c1C (stereo unspecified) | 29 | · | 10 | 57* | -6 | 5 | 39
COc1ccc(C2(C)NC(=O)N(CC(=O)Nc3ccc4ccccc4c3)C2=O)cc1OC (stereo unspecified) | 12 | · | · | 11 | · | 3 | ·
CCC(C)Nc1nc(-c2cccc(OC)c2O)nc2ccccc12 (stereo unspecified) | -14 | 14 | 5 | 57* | 19 | 18 | 44*
C=C1c2nc3ccccc3n2C=C(c2ccc(C)cc2)N1c1ccccc1 | · | · | · | 56* | · | · | 80*
CCN1C(=O)/C(=C\c2cccn2-c2ccc([N+](=O)[O-])cc2)N(CC)C1=S | -1 | -2 | 21 | · | 29 | 11 | ·
COc1cc(C#Cc2c(-c3cncn3C)n(C)c3ccc(-c4ccc5cc[nH]c5c4)cc23)cc(OC)c1 | 1 | · | · | 82* | · | 9 | 74*
Cc1cc(NC(=O)c2ccccc2F)n(-c2nc3ccccc3[nH]2)n1 | 9 | · | 2 | 64* | 14 | 6 | 57*
O=C(Nc1ncc(Cc2cccc(Cl)c2)s1)c1cccs1 | -40 | · | -65 | -20 | -192 | -118 | ·
C[C@@]12C(=O)Nc3cc(Cl)ccc3C(=O)N1[C@H]1c3cc(Cl)ccc3OC[C@@H]1[C@@H]2c1ccccc1 | 2 | · | · | 25 | · | 6 | ·
C[C@@H]1CN([C@H](C)CO)C(=O)CCCn2cc(nn2)CO[C@H]1CN(C)S(=O)(=O)c1ccc(C#N)cc1 | · | · | · | -6 | · | · | ·
CCOc1ccc2nc(NC(=O)C3CCCN(S(=O)(=O)c4c(C)noc4C)C3)sc2c1 (stereo unspecified) | 0 | 48 | · | 57* | · | -1 | 75*
O=C(Oc1ccccc1F)c1ccc2c(=O)n3c(nc2c1)CCC3 | 4 | · | · | -24 | -13 | 7 | ·
N#CC1C=Cc2c(ccc3ccccc23)N1C(=O)c1ccccc1 (stereo unspecified) | · | · | · | 60* | · | · | 56*
COc1ccccc1NC(=O)C1CC(C(C)C)OC1=O (stereo unspecified) | 4 | · | · | -2 | -15 | -1 | ·
CCOc1ccc(CCNC(=O)CCc2nc(-c3ccc(C)cc3)no2)cc1OCC | 11 | · | -3 | 63* | 15 | -18 | 45*
COC(=O)c1c(-c2cc(OC)cc(OC)c2)sc2ccc(OC)cc12 | -15 | · | · | -10 | · | -3 | ·
C(=N\Nc1nc2ccccc2[nH]1)/C1CCCCC1 | -61 | 11 | -44 | 74* | -37 | -34 | 10
Cc1ccc(-c2nn(-c3ccccc3)cc2NC(=O)CCl)cc1 | -13 | 15 | 20 | 51* | -71 | -25 | 80*
COc1ccc(NC(=S)N(CCCN2CCCC2)Cc2cccn2Cc2ccc(Cl)cc2)cc1Cl | -32 | 4 | 10 | 71* | 0 | -6 | 56*
CN(C)CCCNC(=O)CC1C[C@H](C(=O)N2CCCCC2)[C@@]2(CCc3ccccc3)c3[nH]c4ccccc4c3CCN2C1=O (stereo partly specified) | 7 | · | · | 53* | · | 12 | 48*
S=C(Nc1ccccc1Cl)NC1CCN(Cc2ccccc2)CC1 | 12 | -3 | 4 | · | 9 | -6 | ·
O=C(CSc1ccc2c(c1)OCCO2)Nc1ccccc1 | · | · | · | -4 | · | · | ·
Cc1occc1C(=O)NC(C)CCc1ccccc1 (stereo unspecified) | 0 | · | 0 | 51* | -19 | 5 | 54*
CN1CCN(c2ccc(CNC(=O)C3(C)Cc4c(-c5ccccc5)ccnc4O3)cc2)CC1 (stereo unspecified) | · | · | · | 3 | · | · | ·
COc1cccc(-c2cc(C(=O)Nc3ccc(N(C)C(C)=O)cc3)c3cc(Br)ccc3n2)c1 | 3 | · | · | 50* | 36 | 17 | 57*
CSC1=C(C#N)C(c2ccccc2C)C(C#N)=C(N)N1 (stereo unspecified) | 13 | · | -8 | 55* | 7 | -28 | 5
COc1ccc(-c2nn(-c3ccccc3)cc2/C=C/C(=O)OCC(=O)Nc2ccccc2C#N)cc1 | -2 | · | 17 | 67* | 0 | -8 | 77*

High-throughput results from PubChem BioAssay.
